Positions count from the first letter of the chain named.
Legend:
TMPK from yeast (ScTMPK) = conditions: cited from earlier work
WT hTMPK [1] = target: T1, WT hTMPK (Homo sapiens, UniProt P23919); conditions: cited from earlier work
T1 sequence (P23919 1-212): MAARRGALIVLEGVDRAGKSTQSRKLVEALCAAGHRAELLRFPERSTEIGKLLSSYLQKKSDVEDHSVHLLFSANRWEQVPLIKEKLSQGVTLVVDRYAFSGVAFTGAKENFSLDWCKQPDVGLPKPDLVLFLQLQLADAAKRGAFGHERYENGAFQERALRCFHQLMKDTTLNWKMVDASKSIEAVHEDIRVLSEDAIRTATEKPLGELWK

F105Y hTMPK [2] = target: T2, F105Y hTMPK (Homo sapiens, UniProt P23919, F105Y); conditions: cited from earlier work
T2 sequence (P23919 1-212 F105Y): T1 sequence (P23919 1-212) with F105Y

F105Y hTMPK [3] = target: T2, F105Y hTMPK; experiment: ADP binding constants by two-dimensional NMR lineshape fitting of ADP titration; conditions: for Kd / koff: 34 °C, pH 6.9
How it was run: (§1)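 ILV methyl-labelled (13CH3/13CHD2) His-tagged hTMPK was expressed in E. coli and purified by cobalt affinity and cation exchange. Samples were in D2O with 20 mM MES, 150 mM NaCl, 10 mM MgCl2, 1 mM DTT, pH 6.9, plus 2 mM TMP or AZTMP. Protein was WT 0.8 mM and F105Y 0.4 mM. ADP was titrated at 0–2.4 ligand:protein across a 1H–13C HMQC series at 34 °C. KD and koff came from 2D lineshape fitting of five shifting methyl peaks (2-state model) with bootstrap errors.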

WT hTMPK [4] = target: T1, WT hTMPK; assay type: binding; conditions: WT–AZTMP, 2 mM ADP, Ile184δ1 CPMG RD
How it was run: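 Ile184δ1 CHD2 methyl 1H CPMG dispersion was run at 34 °C on a WT–AZTMP sample with 2 mM ADP, in pH 6.9 MES/MgCl2 D2O buffer. Trelax was 40 ms with ncyc 1–78. pa and kex were fitted by grid search to the full exchange equation, and koff was derived from them. Errors are ±2 standard error from 100 bootstrap resampled datasets.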

WT hTMPK [5] = target: T1, WT hTMPK; experiment: ADP binding constants by two-dimensional NMR lineshape fitting of ADP titration; conditions: for Kd / koff: 34 °C, pH 6.9
How it was run: as §1

Row | SMILES | kCAT (TMPK from yeast (ScTMPK)) [s^–1] | Km (WT hTMPK [1]) [µM] | kCAT (WT hTMPK [1]; substrate phosphorylation) [s^–1] | kCAT (F105Y hTMPK [2]; F105Y hTMPK, substrate phosphorylation) [s^–1] | Km (F105Y hTMPK [2]; F105Y hTMPK) [µM] | reduction of activity toward TMP by Phe105Tyr mutation (F105Y hTMPK [2]; F105Y vs WT hTMPK) [fold] | Kd (F105Y hTMPK [3]; ADP binding to F105Y hTMPK with 2 mM AZTMP bound) [µM] | Kd (F105Y hTMPK [3]; ADP binding to F105Y hTMPK with 2 mM TMP bound) [µM] | koff (F105Y hTMPK [3]; ADP off-rate from F105Y hTMPK with 2 mM AZTMP bound) [s^–1] | koff (F105Y hTMPK [3]; ADP off-rate from F105Y hTMPK with 2 mM TMP bound) [s^–1] | reduced ADP off-rate (koff) with AZTMP bound relative to TMP bound (F105Y hTMPK [3]; F105Y hTMPK) [fold] | koff estimated from kex and pa (WT hTMPK [4]) [s^–1] | Kd (WT hTMPK [5]; ADP binding to WT hTMPK with 2 mM AZTMP bound) [µM] | Kd (WT hTMPK [5]; ADP binding to WT hTMPK with 2 mM TMP bound) [µM] | koff (WT hTMPK [5]; ADP off-rate from WT hTMPK with 2 mM AZTMP bound) [s^–1] | koff (WT hTMPK [5]; ADP off-rate from WT hTMPK with 2 mM TMP bound) [s^–1] | faster ADP off-rate (koff) with AZTMP bound than with TMP bound (WT hTMPK [5]; WT hTMPK) [fold]
1 | Cc1cn([C@H]2C[C@H](O)[C@@H](COP(=O)(O)O)O2)c(=O)[nH]c1=O [TMP, thymidine monophosphate] | 35 | 6.3 | 0.73 | 0.17 | 4.2 | 4 | – | – | – | – | – | – | – | – | – | – | –
2 | Nc1ncnc2c1ncn2[C@@H]1O[C@H](COP(=O)(O)OP(=O)(O)O)[C@@H](O)[C@H]1O [ADP] | – | – | – | – | – | – | 4.4 ± 1.7 | 4.2 ± 1.3 | 0.20 ± 0.9 | 2.7 ± 0.8 | 15 | 31 ± 5.1 | 15 ± 1 | 15 ± 2.1 | 24 ± 0.8 | 12 ± 0.7 | 2
